How the values were obtained:
[1] = system: U-937; test: Induction of apoptosis by the compound in human U937 cell line after 72 hours; format: functional, cell-based; details: U-937, 72 h
Outline: (§1)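 Cultures were exposed under optimal conditions to 16–1000 µM compound, or control medium, for the stated time. Cells were stained with acridine orange, and over 600 cells were counted by fluorescence microscopy. AC50 is the concentration giving 50% apoptosis, from three or more experiments (some are the mean of two).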

[2] = system: MOLT-3; test: Cytotoxicity in human Molt-3 cell line after 48 hours; format: functional; details: MOLT-3, 48 h
Outline: (§2)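 Cells held in optimal culture conditions were exposed to test agent at 16 to 1000 µM, or control medium, for the stated time. Viability was scored by trypan blue exclusion. CC50 is the concentration giving 50% toxicity, from three or more experiments (some values are the mean of two).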

[3] = system: MOLT-3; test: Induction of apoptosis by the compound in human Molt-3 cell line after 24 hours; format: functional, cell-based; details: MOLT-3, 24 h; outline: as §1
[4] = system: HL-60; test: Cytotoxicity in human HL-60 cell line after 24 hours; format: functional; details: HL-60, 24 h; outline: as §2
[5] = system: U-937; test: Induction of apoptosis by the compound in human U937 cell line after 48 hours; format: functional, cell-based; details: U-937, 48 h; outline: as §1
[6] = system: MOLT-3; test: Cytotoxicity in human Molt-3 cell line after 24 hours; format: functional; details: MOLT-3, 24 h; outline: as §2
[7] = system: U-937; test: Induction of apoptosis by the compound in human U937 cell line after 24 hours; format: functional, cell-based; details: U-937, 24 h; outline: as §1
[8] = system: HL-60; test: Induction of apoptosis by the compound in human HL-60 cell line after 24 hours; format: functional, cell-based; details: HL-60, 24 h; outline: as §1
[9] = system: HL-60; test: Induction of apoptosis by the compound in human HL-60 cell line after 48 hours; format: functional, cell-based; details: HL-60, 48 h; outline: as §1
[10] = system: HL-60; test: Cytotoxicity in human HL-60 cell line after 72 hours; format: functional; details: HL-60, 72 h; outline: as §2
[11] = system: U-937; test: Cytotoxicity in human U937 cell line after 24 hours; format: functional; details: U-937, 24 h; outline: as §2
[12] = system: U-937; test: Cytotoxicity in human U937 cell line after 48 hours; format: functional; details: U-937, 48 h; outline: as §2
[13] = system: HL-60; test: Induction of apoptosis by the compound in human HL-60 cell line after 72 hours; format: functional, cell-based; details: HL-60, 72 h; outline: as §1
[14] = system: MOLT-3; test: Induction of apoptosis by the compound in human Molt-3 cell line after 72 hours; format: functional, cell-based; details: MOLT-3, 72 h; outline: as §1
[15] = system: MOLT-3; test: Induction of apoptosis by the compound in human Molt-3 cell line after 48 hours; format: functional, cell-based; details: MOLT-3, 48 h; outline: as §1
[16] = system: MOLT-3; test: Cytotoxicity in human Molt-3 cell line after 72 hours; format: functional; details: MOLT-3, 72 h; outline: as §2
[17] = system: HL-60; test: Cytotoxicity in human HL-60 cell line after 48 hours; format: functional; details: HL-60, 48 h; outline: as §2
[18] = system: U-937; test: Cytotoxicity in human U937 cell line after 72 hours; format: functional; details: U-937, 72 h; outline: as §2

CCOP(=O)(CC1CC(n2ccc(N)nc2=O)ON1C)OCC (configuration not stated)
AC50 [1]: > 1000 µM
CC50 [2]: > 1000 µM
AC50 [3]: > 1000 µM
CC50 [4]: > 1000 µM
AC50 [5]: > 1000 µM
CC50 [6]: > 1000 µM
AC50 [7]: > 1000 µM
AC50 [8]: > 1000 µM
AC50 [9]: > 1000 µM
CC50 [10]: > 1000 µM
CC50 [11]: > 1000 µM
CC50 [12]: > 1000 µM
AC50 [13]: > 1000 µM
AC50 [14]: > 1000 µM
AC50 [15]: > 1000 µM
CC50 [16]: > 1000 µM
CC50 [17]: > 1000 µM
CC50 [18]: > 1000 µM

CCOP(=O)(CC1CC(n2cc(C)c(=O)[nH]c2=O)ON1C)OCC (configuration not stated)
AC50 [1]: > 1000 µM
CC50 [2]: > 1000 µM
AC50 [3]: > 1000 µM
CC50 [4]: > 1000 µM
AC50 [5]: > 1000 µM
CC50 [6]: > 1000 µM
AC50 [7]: > 1000 µM
AC50 [8]: > 1000 µM
AC50 [9]: > 1000 µM
CC50 [10]: > 1000 µM
CC50 [11]: > 1000 µM
CC50 [12]: > 1000 µM
AC50 [13]: > 1000 µM
AC50 [14]: > 1000 µM
AC50 [15]: > 1000 µM
CC50 [16]: > 1000 µM
CC50 [17]: > 1000 µM
CC50 [18]: > 1000 µM

CCOP(=O)(CC1CC(n2cc(F)c(=O)[nH]c2=O)ON1C)OCC (configuration not stated)
CC50 [2]: 197 µM
AC50 [3]: 457 µM
CC50 [4]: > 1000 µM
CC50 [6]: 247 µM
AC50 [8]: 250 µM
AC50 [9]: 151 µM
CC50 [10]: 408 µM
AC50 [14]: 170 µM
AC50 [15]: 277 µM
CC50 [16]: 141 µM
CC50 [17]: 457 µM

From ChEMBL document CHEMBL1144407, “Synthesis of phosphonated carbocyclic 2'-oxa-3'-aza-nucleosides: novel inhibitors of reverse transcriptase” (J Med Chem, 2005)
